# According to article PMC4688279 (Prostaglandins & other lipid mediators, 2015):
# Several values for one entry are separate records, joined by “and”; a condition that tells them apart may be missing. Identical values can stand only once. Like-named read-outs stand apart in the source and are kept apart here.
# What was measured:
# [1] = tested on: Caco-2 cells; assay: Caco-2 transwell model of in vitro intestinal absorption; assay type: in vitro ADME, human; details: after 6 hours of incubation
# [2] = tested on: primary rat hepatocytes; assay: Metabolic stability in primary rat hepatocytes; assay type: in vitro ADME; details: for initially added TPPU remaining intact: after 20 hours, n=6
# In short: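 Rat hepatocytes were isolated by portal-vein perfusion with oxygenated 2 mM EDTA buffer (37°C, 40 mL/min, 45 min), then purified on a 58% Percoll gradient (800 × g, 5 min). 1×10^5 cells were plated and allowed to attach for 4 h. Test compound (1 or 10 μM) was added in DMEM, 0.1% DMSO final; n=6. One medium aliquot was frozen directly. The other was deconjugated with glucuronidase (10.000 U/mL) and sulfatase (700 U/mL) in acetate buffer, pH 5.0, for 24 h.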
# [3] = Chemical stability of TPPU in drinking water; assay type: physicochemical; details: 0.2% PEG400 in water, 8 days, plastic water bottles
# [4] = assay type: in vivo; details: rat
# [5] = tested on: mice sEH; details: read-out: IC50 sEH; cited from earlier work
# [6] = mice, cited from earlier work; for Cmax: read-out: Cmax in blood
# [7] = mice, three weeks drinking water, cited from earlier work
# [8] = cynomolgus monkeys, single oral dose 0.3 mg/kg; cited from earlier work
# [9] = tested on: human sEH; details: read-out: IC50 sEH; cited from earlier work
# [10] = tested on: rat sEH; details: read-out: IC50 sEH; cited from earlier work
smiles,measurement,setting,value
CCC(=O)N1CCC(NC(=O)Nc2ccc(OC(F)(F)F)cc2)CC1 [TPPU],added amount detected on the basolateral side,[1],66%
same,recovery of TPPU after glucuronidase/sulfatase treatment of the medium,[2]; 1 μM TPPU,93 ± 9.3%
same,initially added TPPU remaining intact,[2]; 1 μM TPPU,87 ± 3.5%
same,recovery of TPPU after glucuronidase/sulfatase treatment of the medium,[2]; 10 μM TPPU,90 ± 5.9%
same,initially added TPPU remaining intact,[2]; 10 μM TPPU,90 ± 1.6% and 90%
same,recovery in drinking water (chemical stability),[3]; 0.2 mg/L,103 ± 3.2%
same,recovery in drinking water (chemical stability),[3]; 10 mg/L,109 ± 4.9%
same,distribution into brain,"[4]; drinking water, day 8",A significant portion also crosses the blood brain barrier
same,liver tissue level in comparison to heart tissue,"[4]; group with the highest TPPU concentration, day 8",about 3.5 fold
same,IC50,[5],6 nM
same,bioavailability,"[6]; oral gavage 0.1–3 mg/kg, based on AUC",31–41%
same,Cmax,[6]; single dose p.o. 0.1 mg/kg,270 nM
same,Cmax,[6]; single dose p.o. 0.3 mg/kg,1700 nM
same,plasma level,[7]; 0.2 mg/kg BW daily,610 ± 130 nM
same,plasma level,[7]; 0.6 mg/kg BW daily,1800 ± 445 nM
same,Cmax,[8],700 ± 600 nM
